We go through nine molecules from ChEMBL document CHEMBL4840309, “Nanomolar inhibition of human OGA by 2-acetamido-2-deoxy-d-glucono-1,5-lactone semicarbazone derivatives” (Eur J Med Chem, 2021).

In experiment [1] the target is T1, Protein O-GlcNAcase (Homo sapiens, UniProt O60502).
T1 sequence (O60502 whole entry): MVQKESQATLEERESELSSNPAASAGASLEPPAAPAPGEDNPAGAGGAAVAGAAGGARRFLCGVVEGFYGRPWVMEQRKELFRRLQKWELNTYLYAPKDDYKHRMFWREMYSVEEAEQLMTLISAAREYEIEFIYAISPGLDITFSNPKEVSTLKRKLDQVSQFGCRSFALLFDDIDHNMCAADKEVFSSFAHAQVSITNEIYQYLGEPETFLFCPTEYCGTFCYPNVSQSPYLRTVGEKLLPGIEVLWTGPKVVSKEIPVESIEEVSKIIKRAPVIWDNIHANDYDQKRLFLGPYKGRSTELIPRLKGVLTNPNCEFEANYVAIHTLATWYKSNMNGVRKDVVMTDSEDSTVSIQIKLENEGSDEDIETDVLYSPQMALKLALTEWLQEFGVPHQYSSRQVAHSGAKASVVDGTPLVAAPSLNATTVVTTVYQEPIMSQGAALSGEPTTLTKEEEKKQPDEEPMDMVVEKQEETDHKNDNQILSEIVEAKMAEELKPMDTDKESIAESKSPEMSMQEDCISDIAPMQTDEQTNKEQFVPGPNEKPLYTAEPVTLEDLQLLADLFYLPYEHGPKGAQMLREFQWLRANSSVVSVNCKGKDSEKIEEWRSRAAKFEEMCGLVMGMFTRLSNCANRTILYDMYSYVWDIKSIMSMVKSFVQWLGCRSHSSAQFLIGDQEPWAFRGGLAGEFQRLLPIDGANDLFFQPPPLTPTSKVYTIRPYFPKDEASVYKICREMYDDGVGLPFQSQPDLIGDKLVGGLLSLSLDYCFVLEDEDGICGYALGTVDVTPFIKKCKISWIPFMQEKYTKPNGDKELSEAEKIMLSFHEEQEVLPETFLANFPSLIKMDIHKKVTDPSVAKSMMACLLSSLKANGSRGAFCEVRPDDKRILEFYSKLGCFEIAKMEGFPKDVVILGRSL
Briefly: Competitive inhibition of N-terminal His-tagged human OGA using 4-Mu-GlcNAc as substrate assessed as inhibition constant by measuring liberation of […] preincubated with enzyme followed by substrate addition by Cornish-Bowden method. In short, it runs like this:
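Full-length long isoform of human OGA with an N-terminal His6 tag, expressed in E. coli Rosetta(DE3) and purified on Co2+ IMAC. 3 nM enzyme was pre-incubated at 37 °C with inhibitor (0–100 nM) in 50 mM potassium phosphate, pH 7.5. Reaction was started with 4-MU-GlcNAc at three levels. Fluorescence (ex 360, em 450) was read every 10 s for 10 min. Triplicates; Ki from Dixon plot; mode by Cornish-Bowden.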

Experiment [2] deals with T2, HEXA/HEXB (Bos taurus, UniProt Q0V8R6+H7BWW2).
T2 sequence (Q0V8R6 whole entry): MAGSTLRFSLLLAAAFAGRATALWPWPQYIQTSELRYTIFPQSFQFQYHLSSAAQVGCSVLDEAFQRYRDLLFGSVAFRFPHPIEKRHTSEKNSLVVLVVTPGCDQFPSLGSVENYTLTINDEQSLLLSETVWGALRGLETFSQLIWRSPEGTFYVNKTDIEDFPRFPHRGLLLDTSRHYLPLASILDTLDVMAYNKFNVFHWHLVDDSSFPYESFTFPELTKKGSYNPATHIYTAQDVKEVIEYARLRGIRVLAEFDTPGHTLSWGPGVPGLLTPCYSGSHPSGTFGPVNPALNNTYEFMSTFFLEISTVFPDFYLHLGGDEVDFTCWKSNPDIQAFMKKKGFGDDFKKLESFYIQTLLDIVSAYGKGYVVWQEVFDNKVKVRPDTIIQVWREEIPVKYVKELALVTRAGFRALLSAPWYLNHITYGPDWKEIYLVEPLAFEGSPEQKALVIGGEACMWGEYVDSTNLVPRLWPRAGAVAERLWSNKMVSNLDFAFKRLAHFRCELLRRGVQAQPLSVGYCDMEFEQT
T2 sequence (H7BWW2 whole entry): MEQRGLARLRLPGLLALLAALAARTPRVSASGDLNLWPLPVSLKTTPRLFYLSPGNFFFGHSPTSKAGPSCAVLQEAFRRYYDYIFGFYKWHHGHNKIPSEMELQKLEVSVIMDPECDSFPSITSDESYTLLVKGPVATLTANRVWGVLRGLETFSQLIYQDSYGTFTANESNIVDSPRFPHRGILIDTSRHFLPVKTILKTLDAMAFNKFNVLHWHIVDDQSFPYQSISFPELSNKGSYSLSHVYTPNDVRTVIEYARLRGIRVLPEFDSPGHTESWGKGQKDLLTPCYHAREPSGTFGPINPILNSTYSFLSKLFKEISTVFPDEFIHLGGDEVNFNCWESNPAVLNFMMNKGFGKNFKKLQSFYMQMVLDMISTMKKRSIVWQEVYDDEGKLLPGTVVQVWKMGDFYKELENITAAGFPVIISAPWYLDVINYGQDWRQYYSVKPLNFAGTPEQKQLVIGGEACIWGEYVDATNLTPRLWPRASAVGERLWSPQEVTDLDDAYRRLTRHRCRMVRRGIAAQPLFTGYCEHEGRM
Description: Competitive inhibition of cow HexA/HexB (unknown origin) using pNP-GlcNAc as substrate assessed as inhibition constant by measuring liberation of nitrophenol preincubated with enzyme followed by substrate addition by Dixon plot analysis. It counts as protein.

For experiment [3], the target named is T1, Protein O-GlcNAcase. Briefly: Competitive inhibition of N-terminal His-tagged human OGA using pNP-GlcNAc as chromogenic substrate assessed as inhibition constant by measuring liberation of nitrophenol preincubated with enzyme followed by substrate addition by Dixon plot analysis. Put shortly:
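His6-tagged full-length human OGA (Rosetta(DE3), Co2+ IMAC), 33 nM. Pre-incubated with inhibitor at 37 °C in 50 mM potassium phosphate, pH 7.5, 1 ml. Started by adding pNP-GlcNAc at three concentrations. Release of p-nitrophenol followed continuously at 400 nm. Initial rates in triplicate; Ki by linear regression of Dixon plots; modality checked by Cornish-Bowden plots.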

The target of experiment [4] is T2, HEXA/HEXB. Description: Inhibition of HexA/HexB (unknown origin). It counts as protein assay, Homo sapiens.
Experiment [5] deals with T1, Protein O-GlcNAcase. Briefly: Inhibition of OGA (unknown origin) using pNP-O-GlcNAc as substrate assessed as inhibition constant incubated for 30 mins.

One may read the Ki as the equilibrium dissociation constant of an inhibitor or competing ligand from its target. As to `CC(=O)N[C@H]1/C(=N/NC(=O)Nc2ccc3ccccc3c2)O[C@H](CO)[C@@H](O)[C@@H]1O`, the inhibition constant (Ki) on Protein O-GlcNAcase [1] came to 36 nM; on HEXA/HEXB [2] it was 47 nM.

Consider `CC(=O)N[C@H]1/C(=N/NC(=O)Nc2cccc3ccccc23)O[C@H](CO)[C@@H](O)[C@@H]1O`, for which the Ki at Protein O-GlcNAcase [3] stood at 506 nM; at HEXA/HEXB [2] it was 154 nM.

For the molecule `CC(=O)N[C@H]1/C(=N/NC(=O)Nc2ccc(C(F)(F)F)cc2)O[C@H](CO)[C@@H](O)[C@@H]1O`, the Ki amounted to 167 nM at Protein O-GlcNAcase [3] and 125 nM on HEXA/HEXB [2].

Consider `CC(=O)N[C@H]1/C(=N/NC(=O)Nc2ccc(Cl)cc2)O[C@H](CO)[C@@H](O)[C@@H]1O`, for which the inhibitory constant (Ki) at Protein O-GlcNAcase [1] came to 83 nM; on HEXA/HEXB [2], 170 nM.

As for `COc1ccc(NC(=O)N/N=C2\O[C@H](CO)[C@@H](O)[C@H](O)[C@H]2NC(C)=O)cc1`, the results for the Ki on Protein O-GlcNAcase [3] and on HEXA/HEXB [2] were 270 nM and 413 nM, respectively.

With `CC(=O)N[C@H]1/C(=N/NC(=O)Nc2ccccc2)O[C@H](CO)[C@@H](O)[C@@H]1O`, the values for the Ki on Protein O-GlcNAcase [3], on HEXA/HEXB [2] and on HEXA/HEXB [4] were 190 nM, 205 nM and 130 nM, respectively.

With `CC(=O)N[C@H]1/C(=N/NC(=S)Nc2ccccc2)O[C@H](CO)[C@@H](O)[C@@H]1O`, the figures for the Ki on Protein O-GlcNAcase [3] and at HEXA/HEXB [2] were 27000 nM and 30000 nM, respectively.

As for `CC(=O)N[C@H]1/C(=N/O)O[C@H](CO)[C@@H](O)[C@@H]1O`, at Protein O-GlcNAcase [5], the Ki is 1600 nM.

Regarding `CC(=O)N[C@H]1/C(=N/NC(=O)Nc2ccc(C)cc2)O[C@H](CO)[C@@H](O)[C@@H]1O`, the inhibitory constant (Ki) is 155 nM at Protein O-GlcNAcase [3] and 332 nM at HEXA/HEXB [2].
